Results from paper PMC8158046 (Oncoimmunology, 2021).
Positions of bridges follow the written chain, without caps; N, C: chain ends. Chains are numbered I, II in the order given. No end group written: not given here.

Assays:
MDA-MB-231 cells = test: Tumor cell density by inverted microscope, MDA-MB-231; assay type: cell-based, human; conditions: 10 μg/ml; for effect on MDA-MB-231 tumor cells in the absence of PBMCs: monolayer without PBMC, microscope
Method in brief: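 Tumor cells (MDA-MB-231 or MDA-MB-468, 4x10^5/2 ml) were plated overnight, then cultured with or without donor PBMCs (2x10^6/ml). Test compound or scrambled peptide was added at 10 µg/ml at 37°C, 5% CO2. Wells were washed once with PBS and cell density was documented by inverted light microscopy.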

CD45 receptor [1] = target: T1, CD45 receptor (Homo sapiens, UniProt P08575); assay type: cell-based; conditions: CD45 blocked with monoclonal antibody and blocking peptide, n = 5
T1 sequence (P08575 195-577 limits assumed): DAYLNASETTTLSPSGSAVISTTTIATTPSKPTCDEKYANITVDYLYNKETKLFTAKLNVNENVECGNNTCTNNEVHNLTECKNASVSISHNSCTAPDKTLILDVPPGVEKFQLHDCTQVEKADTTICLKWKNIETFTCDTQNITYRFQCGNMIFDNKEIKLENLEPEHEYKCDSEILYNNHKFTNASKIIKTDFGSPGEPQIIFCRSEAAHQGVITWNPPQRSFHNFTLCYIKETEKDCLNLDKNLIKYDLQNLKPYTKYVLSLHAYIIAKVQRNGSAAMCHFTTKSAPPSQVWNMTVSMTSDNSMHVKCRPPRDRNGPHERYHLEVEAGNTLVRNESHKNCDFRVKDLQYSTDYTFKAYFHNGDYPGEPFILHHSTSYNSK

[2] = test system: MCF-10A normal breast cells; test: MCF-10A cell killing by FACS; assay type: cell-based, human; conditions: for spontaneous cell apoptosis (killing) of MCF-10A cells: 10 μg/ml, 4–6 days, PBMC+MCF-10A, N = 3, mean ± SD
Method in brief: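 MCF-10A cells were co-cultured with donor PBMCs (2x10^6/ml) plus test compound or scrambled peptide at 37°C, 5% CO2. Adherent cells were then detached. Anti-CD45 staining was used to exclude leukocytes, and apoptosis in the gated CD45-negative cells was measured by Annexin V/PI flow cytometry.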

[3] = test system: PBMCs from healthy female donors co-cultured with MDA-MB-231; test: FACS of activated PBMC sub-populations in co-cultures with MDA-MB-231; assay type: cell-based, human
Method in brief: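 Lymphocytes were recovered from tumor/PBMC co-cultures; samples with >98% CD45+ cells were used. Cells (0.5x10^6/50 µl PBS) were stained for CD4, CD8, CD56, NKG2D, CD14, CD69, CD57 and CD137. Gated live cells were analysed by flow cytometry; mean ± SD reported, ANOVA with Tukey-Kramer.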

[4] = test system: PBMCs co-cultured with MDA-MB-231; test: Cytokine secretion by ELISA in supernatants of PBMC/MDA-MB-231 co-cultures; assay type: cell-based, human
Method in brief: (§1)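 Target cells (MDA-MB-231, MDA-MB-468 or DMEM/10% FCS-grown MCF-10A; 4x10^5/2 ml) were plated overnight. PBMCs (2x10^6/ml, RPMI with 5% AB serum) were added, with test compound added at once (0.1–60 µg/ml) and scrambled peptide as control, at 37°C, 5% CO2. Supernatants were cleared (1200 rpm, 10 min) and stored at −80°C. IFNγ, TNFα, IL-2 and IL-1β were measured by ELISA.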

MDA-MB-231 xenograft = test: MDA-MB-231 tumor xenograft in nude mice given human PBMCs; assay type: in vivo, BALB/C nude mice; conditions: for increase in human IFN-γ secretion in serum versus S-C24D group: 13 days after PBMC administration, p <0.05
Method in brief: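 Female BALB/c nude mice (5–6 weeks) received 4x10^6 MDA-MB-231 cells s.c. in the right flank. At ~100 mm3 (day 6) they were randomized. Human PBMCs from 2 female donors were pre-incubated 5 min with test compound, scrambled peptide or PBS, then given IV. Treatment (60 or 300 µg/mouse in 200 µl PBS) followed IV twice weekly for 2 weeks. At 13 days, serum human IFNγ was measured. Paraffin tumor sections (pH 6 retrieval) were immunostained for CD45, activated CD56, CD8 and cleaved caspase-3, and 5 fields/slide on 5 slides were quantified.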

[5] = Stability in human whole blood; assay type: in vitro ADME
CD45 receptor [6] = target: T1, CD45 receptor; test: FACS analysis of C24D binding to PBMC sub-populations
CD45 receptor [7] = target: T2, CD45 receptor (Homo sapiens, UniProt P08575); assay type: in vitro ADME; conditions: 1.5 μM C24D, 3 hours after adding, ELISA read-out
T2 sequence (P08575 26-1306): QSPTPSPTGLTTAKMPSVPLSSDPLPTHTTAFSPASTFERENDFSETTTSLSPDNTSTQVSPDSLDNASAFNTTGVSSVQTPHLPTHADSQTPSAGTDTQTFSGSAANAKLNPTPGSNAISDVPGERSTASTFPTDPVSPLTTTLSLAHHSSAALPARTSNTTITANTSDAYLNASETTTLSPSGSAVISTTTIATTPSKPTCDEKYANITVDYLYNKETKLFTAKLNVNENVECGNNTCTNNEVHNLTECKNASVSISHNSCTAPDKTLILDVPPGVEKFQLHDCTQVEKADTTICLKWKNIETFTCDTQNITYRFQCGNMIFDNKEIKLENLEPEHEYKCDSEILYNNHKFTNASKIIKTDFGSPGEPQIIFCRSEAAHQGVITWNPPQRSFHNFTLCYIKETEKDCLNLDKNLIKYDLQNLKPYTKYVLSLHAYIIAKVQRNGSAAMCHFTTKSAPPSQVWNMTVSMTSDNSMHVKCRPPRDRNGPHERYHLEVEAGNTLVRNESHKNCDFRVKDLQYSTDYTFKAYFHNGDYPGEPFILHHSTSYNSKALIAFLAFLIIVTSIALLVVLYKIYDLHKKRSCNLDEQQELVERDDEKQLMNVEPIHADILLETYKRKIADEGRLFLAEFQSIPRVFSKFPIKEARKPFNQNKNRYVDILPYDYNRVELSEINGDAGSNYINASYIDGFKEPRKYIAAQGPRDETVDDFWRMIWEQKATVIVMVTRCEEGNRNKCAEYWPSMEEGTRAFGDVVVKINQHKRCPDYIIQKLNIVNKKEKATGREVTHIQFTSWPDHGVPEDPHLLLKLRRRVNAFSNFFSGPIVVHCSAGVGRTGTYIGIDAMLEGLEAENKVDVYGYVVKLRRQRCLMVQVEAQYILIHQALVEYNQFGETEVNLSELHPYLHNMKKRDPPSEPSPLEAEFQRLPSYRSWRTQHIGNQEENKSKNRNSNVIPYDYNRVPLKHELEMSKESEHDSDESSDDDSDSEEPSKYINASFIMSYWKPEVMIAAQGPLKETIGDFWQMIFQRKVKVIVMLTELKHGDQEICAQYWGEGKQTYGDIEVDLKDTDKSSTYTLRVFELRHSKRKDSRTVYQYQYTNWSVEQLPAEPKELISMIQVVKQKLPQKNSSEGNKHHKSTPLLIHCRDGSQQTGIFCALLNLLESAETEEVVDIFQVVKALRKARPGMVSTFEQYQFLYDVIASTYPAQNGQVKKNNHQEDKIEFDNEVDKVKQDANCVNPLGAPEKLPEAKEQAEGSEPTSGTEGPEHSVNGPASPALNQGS

CD45 signaling pathway [8] = test: CD45 signal transduction by western blot, PBMC/MDA-MB-231 co-cultures; assay type: cell-based, human; conditions: 10 µg/ml, n = 9, p <0.27
CD45 signaling pathway [9] = test: CD45 signal transduction by intracellular FACS, PBMC/MDA-MB-231 co-cultures; assay type: cell-based, human; conditions: PBMCs co-cultured with MDA-MB-231 for 24hs, C24D for 15 minutes
Method in brief: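 PBMCs (2x10^6/ml, RPMI with 5% AB serum) were co-cultured for 24 h at 37°C, 5% CO2 with MDA-MB-231 cells pre-plated overnight (4x10^5/2 ml). Test compound was then added for 15 minutes. Phosphorylation was read by FACS in live PBMCs and normalized to the scrambled-peptide control.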

CD45 signaling pathway [10] = test: Protein phosphorylation by western blot in fresh PBMCs from TNBC patients; assay type: cell-based, human; conditions: fresh PBMCs from 5 TNBC patients, C24D 5 to 60 minutes, mean ± SD
Method in brief: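 PBMCs were lysed in buffer containing phosphatase inhibitors (NaF, Na3VO4, β-glycerophosphate), freeze-thawed once and cleared at 14,000 rpm. Lysates were run on 10% SDS-PAGE and blotted for phospho-Lck Y505, phospho-Lck Y394, phospho-VAV-1 Y174 and phospho-ZAP70 Y493, with GAPDH as loading control. Bands were quantified by infrared imaging, normalized to control, and reported as mean ± SD.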

CD45 signaling pathway [11] = assay type: cell-based, human; conditions: incubated with C24D for 5 to 24 hours, 5 separate experiments
[12] = test system: PBMCs co-cultured with MCF-10A; test: Cytokine secretion in co-cultures of MCF-10A normal breast cells and PBMCs; assay type: cell-based, human; conditions: MCF-10A/PBMC co-culture after C24D, n = 3
Method in brief: as §1

[13] = 10 μg/ml C24D added to co-cultures
[14] = 10 μg/ml C24D, PBMCs from 11 healthy female donors, mean ± SD

For “CG-PPRIHPLKRISRTRLPRLHRPFHIS [S-C24D, reference compound]”, the “effect on MDA-MB-231 tumor cells in the absence of PBMCs” value (MDA-MB-231 cells) was “no effect”, the “IFN-γ in supernatants of co-cultures with blocked CD45 receptor” value (CD45 receptor [1]) was 108 ± 20 pg/mL and the “spontaneous cell apoptosis (killing) of MCF-10A cells” value [2] was 7.25 ± 2.34%.

In the case of “I: CGHHLLRPRRRKRPHSIPTPILIFRSP / II: CGHHLLRPRRRKRPHSIPTPILIFRSP (disulfide I:1-II:1) [C24D]”, the “tumor apoptosis seen by microscope in PBMC/MDA-MB-231 co-cultures” value (MDA-MB-231 cells; PBMCs from healthy donors) is reported as “massive tumor apoptosis”, the “effect on MDA-MB-231 tumor cells in the absence of PBMCs” value (MDA-MB-231 cells) is reported as “no effect” and the CD57 expression [3, 13] is reported as “not influenced”. The “percentage of NKG2D+ and CD45RO+ cells” value [3, 13] was “not influenced”, the “percentage of CD4+/CD69+ cells” value [3, 14] was 4.1 ± 1.58% and the “percentage of CD8+/CD69+ cells” value [3, 14] was 33.23%. For the same substance, the “increase in secretion of IL-2” value ([4]; C24D 4–6 days, MDA-MB-231/PBMC co-cultures, n = 7, p < 0.0007) was 92.2%, the “increase in secretion of TNF-α” value ([4]; C24D 4–6 days, MDA-MB-231/PBMC co-cultures, n = 7, p < 0.04) was 98% and the “increase in secretion of IFN-γ” value ([4]; C24D 4–6 days, MDA-MB-231/PBMC co-cultures, n = 8, p <0.03) was 90%. For the same substance, the “cytokine secretion (IFNγ, IL-2, TNFα, IL-1β) in PBMCs alone” value ([4]; C24D added to PBMCs alone, no tumor cells) was “No effect”, the “secretion of IL-1β by monocytes” value ([4]; C24D added to co-cultures) was “non-significant effect” and the “tumor cell apoptosis (Cleaved Caspase-3 immunofluorescence)” value (MDA-MB-231 xenograft; 60 μg (p <0.0013) and 300 μg (p <0.049) per mouse) was “significant increase”. The “increase in human IFN-γ secretion in serum versus S-C24D group” value (MDA-MB-231 xenograft; 60 μg per mouse) was 68%, the “increase in human IFN-γ secretion in serum versus S-C24D group” value (MDA-MB-231 xenograft; 300 μg per mouse) was 82% and the “infiltration of human CD45+ cells in the tumor (immunofluorescence)” value (MDA-MB-231 xenograft; 60 and 300 μg doses vs S-C24D, p <0.015 and p <0.023) was “significantly induced”. The “tumor-infiltrating NK (activated CD56+) cells (immunofluorescence)” value (MDA-MB-231 xenograft; 60 or 300 μg per mouse, p <0.011 and p <0.042) was “significant increase”, the “tumor-infiltrating human CD8 T cells (immunofluorescence)” value (MDA-MB-231 xenograft; 60 or 300 μg per mouse, p <0.07 and p <0.1) was “non-significant” and the half-life [5] was 2.75 h. For the same substance, the “percentage of C24D binding to CD16 after exposure to tumor cells” value (CD45 receptor [6]) was “not affected”, the “leukocyte sub-populations that bound C24D” value (CD45 receptor [6]; PBMCs from healthy female donors, C24D conjugated to Alexa-488 dye) was “all 9 of the tested T, NK and monocyte sub-populations bound C24D” and the “percentage of CD45+ gated PBMCs that bind C24D (double staining)” value (CD45 receptor [6]; anti CD45 monoclonal antibody (CD45-APC) and C24D-Alexa-488 conjugated peptide) was 100%. The “effect of C24D treatment on C24D binding to CD8 and NKG2D sub-populations exposed to MDA-MB-231” value (CD45 receptor [6]; p <0.05) was “reversed the decrease”, the “decrease of binding to CD45 in the presence of human plasma” value (CD45 receptor [7]) was 20% and the “IFN-γ in supernatants of co-cultures with blocked CD45 receptor” value (CD45 receptor [1]) was 107 ± 27 pg/mL. The “phosphorylation of Lck Y394” value (CD45 signaling pathway [8]) was “increased, but not significant statistically”, the “phosphorylation of Y394 in Lck” value (CD45 signaling pathway [9]; n = 3) was “increase” and the “increase of the phosphorylation of VAV-1 versus control” value (CD45 signaling pathway [9]; n = 3, mean ± SD) was 36.2 ± 4.0%. For the same substance, the “increase of the phosphorylation of Y493 in ZAP70 versus control” value (CD45 signaling pathway [9]; n = 3, mean ± SD) was 50.13 ± 10.2%, the “phosphorylation of Lck Y394 after addition of C24D, normalized to control” value (CD45 signaling pathway [10]) was 117.4 ± 36.2% and the “phosphorylation of Lck Y505 after addition of C24D, normalized to control” value (CD45 signaling pathway [10]) was 79.2 ± 3.6%. For the same substance, the “phosphorylation of VAV-1 after addition of C24D, normalized to control” value (CD45 signaling pathway [10]) was 88.4 ± 26.9%, the “phosphorylation of ZAP70 Y493 after addition of C24D, normalized to control” value (CD45 signaling pathway [10]) was 116.4 ± 10.4% and the “Lck, ZAP70 and VAV-1 activation in fresh PBMCs from healthy donors in the absence of tumors” value (CD45 signaling pathway [11]) was “no effect”. The TNF-α concentration [12] was 5.6 ± 0.2 pg/mL, the “spontaneous cell apoptosis (killing) of MCF-10A cells” value [2] was 6.47 ± 0.94% and the “killing in MCF-10A and PBMCs co-cultures” value ([2]; treatment with C24D) was “failed to induce killing”.
